Measured values as given in PMC10401000 (Proceedings of the National Academy of Sciences of the …, 2023).

Key:
[1] = tested on: β2AR; conditions: cited from earlier work
[2] = tested on: HASM cells; test: Magnetic twisting cytometry, HASM cell stiffness; assay type: cell-based, human; conditions: 10 μM ISO
How it was run: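 Magnetic twisting cytometry: integrin-anchored beads on serum-deprived, post-confluent HASM cells from nonasthma donors, plated at 30,000 cells/cm² on collagen I and kept serum-free for 24 h. Cells were pretreated ± 1 μM test compound for 30 min. […] Stiffness was normalized to each cell's baseline; linear mixed-effect model on log data; 463 to 473 cells.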

Compound | allosteric modulator activity at the β2AR [1] | time to peak relaxation [2] [min]
Nc1nc(Nc2ccccc2)nc2ccc(Br)cc12 [AS408] | NAM for both ISO-mediated cAMP production and β-arrestin recruitment | –
CC(C)NCC(O)c1ccc(O)c(O)c1 (centres unmarked) [ISO, isoproterenol] | – | 4 to 5
